Laboratory results reported in ChEMBL document CHEMBL4024783, “Alkylated Piperazines and Piperazine-Azole Hybrids as Antifungal Agents” (J Med Chem, 2018).
≈ marks a conversion by molar mass, not a printed value. Calls of active or inactive are those of the source. No cut-off for these calls is given here.

Legend:
[1] = test system: Candida albicans; experiment: Antifungal activity against Candida albicans ATCC 64124 after 48 hrs by broth dilution method; assay type: functional; settings: Candida albicans, ATCC 64124, 48 h
How it was run: (§1)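 CLSI M27-A3 broth microdilution with minor modifications. Overnight YPD culture grown at 35 °C, 200 rpm, adjusted to OD600 0.12, diluted in RPMI 1640 buffered to pH 7.0 with 0.165 M MOPS to a final 1–2 × 10^3 CFU/mL. Test compounds at 0.015–31.3 µg/mL, 48 h at 35 °C, DMSO <1.25%. […] Triplicate.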

[2] = test system: Aspergillus terreus; experiment: Antifungal activity against Aspergillus terreus ATCC MYA-3633 after 48 hrs by broth dilution method; assay type: functional; settings: Aspergillus terreus, ATCC MYA-3633, 48 h
How it was run: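 Molds tested per CLSI M38-A2. Spores were harvested from sporulating PDA cultures by filtering through glass wool and counted on a hemocytometer. Serial dilutions (0.03–31.3 µg/mL) were made in RPMI 1640 buffered to pH 7.0 with 0.165 M MOPS, final inoculum 5 × 10^5 CFU/mL.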

[3] = test system: Candida albicans; experiment: Antifungal activity against itraconazole and fluconazole resistant Candida albicans ATCC MYA-1237 after 48 hrs by broth dilution method; assay type: functional; settings: Candida albicans, ATCC MYA-1237, 48 h; how it was run: as §1
[4] = test system: A549; experiment: Cytotoxicity against human A549 cells up to 15.5 ug/mL after 24 hrs by resazurin-based fluorescence assay; assay type: cell-based; settings: a549, 24 h
How it was run: (§2)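 Cells grown in DMEM with 10% FBS at 37 °C, 5% CO2, and seeded at 10000 (HEK-293) or 3000 (BEAS-2B, A549) per well. After 16 h, exposed 24 h to 0.13–31 µg/mL final in medium with 0.1–0.4% DMSO. Resazurin added for 6–10 h; fluorescence read at 560/590 nm and survival normalized to DMSO control after background subtraction. Triton X-100 12.5% v/v positive control; duplicate.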

[5] = test system: Candida albicans; experiment: Antifungal activity against itraconazole and fluconazole susceptible Candida albicans ATCC MYA-2310 after 48 hrs by broth dilution method; assay type: functional; settings: Candida albicans, ATCC MYA-2310, 48 h
[6] = test system: Candida albicans; experiment: Antifungal activity against itraconazole and fluconazole resistant Candida albicans ATCC 90819 after 48 hrs by broth dilution method; assay type: functional; settings: Candida albicans, ATCC 90819, 48 h; how it was run: as §1
[7] = test system: Candida albicans; experiment: Antifungal activity against itraconazole and fluconazole resistant Candida albicans ATCC MYA-1003 after 48 hrs by broth dilution method; assay type: functional; settings: Candida albicans, ATCC MYA-1003, 48 h; how it was run: as §1
[8] = test system: HEK293; experiment: Cytotoxicity against HEK293 cells at 7.8 ug/mL after 24 hrs by resazurin-based fluorescence assay; assay type: cell-based; settings: human, hek293, 24 h; how it was run: as §2
[9] = test system: Candida parapsilosis; experiment: Antifungal activity against Candida parapsilosis ATCC 22019 after 48 hrs by broth dilution method; assay type: functional; settings: Lodderomyces parapsilosis, ATCC 22019, 48 h
[10] = test system: Pichia kudriavzevii; experiment: Antifungal activity against Candida krusei ATCC 6258 after 48 hrs by broth dilution method; assay type: functional; settings: Pichia kudriavzevii, ATCC 6258, 48 h
How it was run: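 Yeasts tested per CLSI M27-A3 with minor changes. An overnight YPD culture (35 °C, 200 rpm) was adjusted to OD600 0.12 and diluted in MOPS-buffered RPMI 1640 (pH 7.0) to a final 1–2 × 10^3 CFU/mL. Compounds 0.015–31.3 µg/mL, DMSO <1.25%.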

[11] = test system: BEAS-2B; experiment: Cytotoxicity against human BEAS2B cells at 7.8 ug/mL after 24 hrs by resazurin-based fluorescence assay; assay type: cell-based; how it was run: as §2
[12] = test system: Aspergillus nidulans; experiment: Antifungal activity against Aspergillus nidulans ATCC 38163 after 48 hrs by broth dilution method; assay type: functional; settings: Aspergillus nidulans, ATCC 38163, 48 h
How it was run: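 A. nidulans run per CLSI M38-A2. PDA spores were filtered through glass wool and counted by hemocytometer. Test range 0.03–31.3 µg/mL in MOPS-buffered RPMI 1640 (pH 7.0), final 5 × 10^5 CFU/mL.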

[13] = test system: Nakaseomyces glabratus; experiment: Antifungal activity against Candida glabrata ATCC 2001 after 48 hrs by broth dilution method; assay type: functional, CBS 138; settings: Nakaseomyces glabratus, CBS 138, 48 h
[14] = test system: Aspergillus flavus; experiment: Antifungal activity against Aspergillus flavus ATCC MYA-3631 after 48 hrs by broth dilution method; assay type: functional; settings: ATCC MYA-3631, 48 h
[15] = test system: Candida albicans; experiment: Antifungal activity against Candida albicans ATCC 10231 after 48 hrs by broth dilution method; assay type: functional; settings: ATCC 10231, 48 h
[16] = test system: Candida albicans; experiment: Antifungal activity against itraconazole and fluconazole susceptible Candida albicans ATCC MYA-2876 after 48 hrs by broth dilution method; assay type: functional; settings: Candida albicans, ATCC MYA-2876, 48 h
[17] = test system: Candida parapsilosis; experiment: Antifungal activity against Candida parapsilosis ATCC 22019 after 48 hrs in the presence of 10% FBS by broth dilution method; assay type: functional; settings: Lodderomyces parapsilosis, ATCC 22019, 48 h
[18] = test system: Aspergillus nidulans; experiment: Antifungal activity against Aspergillus nidulans ATCC 38163 after 48 hrs in the presence of 10% FBS by broth dilution method; assay type: functional; settings: ATCC 38163, 48 h
[19] = test system: Candida albicans; experiment: Inhibition of 14alpha-demethylase in Candida albicans ATCC 10231 assessed as eburicol levels at 0.975 ug/mL by GC-MS analysis; parameters: scale not given: the % may be the effect or the level left
How it was run: (§3)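 C. albicans ATCC 10231 was treated with drug or DMSO (no-drug control). Sterols were extracted and analysed by GC-MS; lanosterol, eburicol, ergosterol and 14α-methyl ergosta-8,24(28)-diene-3β,6α-diol were quantified as percent of sterols.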

[20] = test system: Candida albicans; experiment: Antifungal activity against Candida albicans ATCC 10231 at 7.8 ug/mL incubated for 1 hr by propidium iodide staining-based fluorescence microscopic method; assay type: functional
How it was run: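 C. albicans ATCC 10231 grown overnight in YPD broth at 35 °C with shaking at 200 rpm, then transferred to RPMI 1640. Cells were exposed to drug and stained with propidium iodide, which enters only cells with compromised membranes. Uptake was judged by fluorescence microscopy against an untreated control.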

[21] = test system: Candida albicans; experiment: Ratio of MIC80 for voriconazole resistant Candida albicans ATCC 64124 sessile cells to MIC for voriconazole resistant Candida albicans ATCC 64124; assay type: functional
[22] = test system: Candida albicans; experiment: Antibiofilm activity against voriconazole resistant Candida albicans ATCC 64124 sessile cells incubated for 24 hrs by XTT reduction assay; assay type: functional; settings: ATCC 64124, 24 h
How it was run: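 Strain B grown overnight in YPD broth at 35 °C, diluted to OD600 0.1 (~10^6 CFU/mL), then grown statically for 24 h at 37 °C to form biofilm. Washed with PBS, then drug in RPMI 1640 at 0.12–62.5 µg/mL for 24 h at 37 °C. Read-out: XTT 0.5 mg/mL with menadione 1 µM, 2 h, A490. SMIC50/SMIC80 are 50%/80% decreases versus drug-free biofilm. Duplicate.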

[23] = Aqueous solubility of the compound; assay type: physicochemical; settings: buffer
[24] = test system: Candida albicans; experiment: Inhibition of 14alpha-demethylase in Candida albicans ATCC 10231 assessed as lanosterol levels at 0.975 ug/mL by GC-MS analysis; parameters: scale not given: the % may be the effect or the level left; how it was run: as §3
[25] = test system: Candida albicans; experiment: Inhibition of 14alpha-demethylase in Candida albicans ATCC 10231 assessed as ergosterol levels at 0.975 ug/mL by GC-MS analysis; parameters: scale not given: the % may be the effect or the level left; how it was run: as §3
[26] = Solubility of the compound in DMSO; assay type: physicochemical
[27] = test system: Candida albicans; experiment: Inhibition of 14alpha-demethylase in Candida albicans ATCC 10231 assessed as 14alpha-methyl ergosta-8,24(28)-dien-3beta,6alpha-diol levels at 0.975 ug/mL by GC-MS analysis; parameters: scale not given: the % may be the effect or the level left; how it was run: as §3
[28] = test system: Candida albicans; experiment: Inhibition of 14alpha-demethylase in Candida albicans ATCC 10231 assessed as total sterol levels at 0.975 ug/mL by GC-MS analysis; parameters: scale not given: the % may be the effect or the level left; how it was run: as §3
[29] = test system: Candida albicans; experiment: Antifungal activity against Candida albicans ATCC 10231 after 48 hrs in the presence of 10% FBS by broth dilution method; assay type: functional; settings: ATCC 10231, 48 h

| SMILES | MIC [1] [µM] | MIC [2] [µM] | MIC [3] [µM] | MIC [5] [µM] | MIC [6] [µM] | MIC [7] [µM] | MIC [9] [µM] | MIC [10] [µM] | MIC [12] [µM] | MIC [13] [µM] | MIC [14] [µM] | MIC [15] [µM] | MIC [16] [µM] | further results |
| --- | --- | --- | --- | --- | --- | --- | --- | --- | --- | --- | --- | --- | --- | --- |
| CCCCCCCCN1CCN(CC(O)(Cn2cncn2)c2ccc(F)cc2F)CC1 (stereo not drawn) | 71.9 (≈ 31.3 µg/mL) | 9 (≈ 3.92 µg/mL) | 71.9 (≈ 31.3 µg/mL) | > 71.9 | 35.8 (≈ 15.6 µg/mL) | 2.2 to 71.9 (≈ 0.958 to 31.3 µg/mL) | 0.1 (≈ 0.0436 µg/mL) | 17.9 (≈ 7.8 µg/mL) | 9 (≈ 3.92 µg/mL) | 35.8 (≈ 15.6 µg/mL) | 4.5 (≈ 1.96 µg/mL) | 9 (≈ 3.92 µg/mL) | 71.9 (≈ 31.3 µg/mL) | Activity [4]: Non-Toxic; Activity [8]: Toxic; Activity [11]: Toxic |
| CCCCCCCCCCCCN1CCN(CC(O)(Cn2cncn2)c2ccc(Cl)cc2Cl)CC1 (stereo not drawn) | 14.9 (≈ 7.82 µg/mL) | 3.7 (≈ 1.94 µg/mL) | 7.4 (≈ 3.88 µg/mL) | 7.4 (≈ 3.88 µg/mL) | 7.4 (≈ 3.88 µg/mL) | 3.7 (≈ 1.94 µg/mL) | 0.46 (≈ 0.241 µg/mL) | 3.7 (≈ 1.94 µg/mL) | 3.7 (≈ 1.94 µg/mL) | 1.9 (≈ 0.997 µg/mL) | 7.4 (≈ 3.88 µg/mL) | 3.7 (≈ 1.94 µg/mL) | 7.4 (≈ 3.88 µg/mL) | MIC [17]: 0.24 µg/mL; MIC [18]: 3.9 µg/mL; Activity [19]: 1.15%; Activity [20]: inactive; Ratio [21]: 2 - 4; MIC50 [22]: 15.6 µg/mL (≈ 29.7 µM); MIC80 [22]: 31.3 µg/mL (≈ 59.7 µM); solubility [23]: Soluble; Activity [24]: 29.5%; Activity [25]: 50.6%; solubility [26]: Soluble; Activity [27]: 11.1%; Activity [28]: 3.56 to 4.08%; MIC [29]: 1.95 µg/mL |
